ChEMBL document CHEMBL3621107, “Ring fusion strategy for synthesis and lead optimization of sulfur-substituted anthra[1,2-c][1,2,5]thiadiazole-6,11-dione derivatives as promising scaffold of antitumor agents” (Eur J Med Chem, 2015)

What was measured:
Type in all cases: functional
M14 = assay: Cytotoxicity against human M14 cells assessed as cell growth at 10 uM after 48 hrs by SRB assay relative to control; conditions: M14, 48 h, read-out: Activity
Outline: (§1)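 First-stage NCI-60 screen by the NCI Developmental Therapeutics Program. Each compound was tested once at a single concentration of 10 μM against the 60-cell-line panel. Growth percentage was reported for each cell line.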

OVCAR-8 = assay: Cytotoxicity against human OVCAR8 cells assessed as cell growth at 10 uM after 48 hrs by SRB assay relative to control; conditions: OVCAR-8, 48 h, read-out: Activity
Outline: (§2)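 First-stage NCI DTP one-dose screen against the 60 human tumour cell line panel. Compounds were tested at a single 10 μM level, and results are given as growth percentage.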

SK-OV-3 = assay: Cytotoxicity against human SKOV3 cells assessed as cell growth at 10 uM after 48 hrs by SRB assay relative to control; conditions: SK-OV-3, 48 h, read-out: Activity; outline: as §2
NCI-H226 = assay: Cytotoxicity against human NCI-H226 cells assessed as cell growth at 10 uM after 48 hrs by SRB assay relative to control; conditions: NCI-H226, 48 h, read-out: Activity; outline: as §2
COLO 205 = assay: Cytotoxicity against human COLO205 cells assessed as cell growth at 10 uM after 48 hrs by SRB assay relative to control; conditions: COLO 205, 48 h, read-out: Activity; outline: as §1
SF-539 = assay: Cytotoxicity against human SF539 cells assessed as cell growth at 10 uM after 48 hrs by SRB assay relative to control; conditions: SF-539, 48 h, read-out: Activity; outline: as §2
HCT-116 = assay: Cytotoxicity against human HCT116 cells assessed as cell growth at 10 uM after 48 hrs by SRB assay relative to control; conditions: HCT-116, 48 h, read-out: Activity; outline: as §1
MDA-MB-231 = assay: Cytotoxicity against human MDA-MB-231 cells assessed as cell growth at 10 uM after 48 hrs by SRB assay relative to control; conditions: MDA-MB-231, 48 h, read-out: Activity; outline: as §2
UACC-257 = assay: Cytotoxicity against human UACC257 cells assessed as cell growth at 10 uM after 48 hrs by SRB assay relative to control; conditions: UACC-257, 48 h, read-out: Activity
Outline: (§3)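 NCI-60 one-dose screen run by NCI DTP: each cell line exposed to a single 10 µM dose, and percentage growth recorded against untreated growth.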

ACHN = assay: Cytotoxicity against human ACHN cells assessed as cell growth at 10 uM after 48 hrs by SRB assay relative to control; conditions: read-out: Activity; outline: as §1
UO-31 = assay: Cytotoxicity against human UO31 cells assessed as cell growth at 10 uM after 48 hrs by SRB assay relative to control; conditions: UO-31, 48 h, read-out: Activity; outline: as §3
NCI-H23 = assay: Cytotoxicity against human NCI-H23 cells assessed as cell growth at 10 uM after 48 hrs by SRB assay relative to control; conditions: NCI-H23, 48 h, read-out: Activity; outline: as §2
MDA-MB-435 = assay: Cytotoxicity against human MDA-MB-435 cells assessed as cell growth at 10 uM after 48 hrs by SRB assay relative to control; conditions: MDA-MB-435, 48 h, read-out: Activity; outline: as §2
TK-10 = assay: Cytotoxicity against human TK10 cells assessed as cell growth at 10 uM after 48 hrs by SRB assay relative to control; conditions: TK-10, 48 h, read-out: Activity; outline: as §3
LOX IMVI = assay: Cytotoxicity against human LOXIMVI cells assessed as cell growth at 10 uM after 48 hrs by SRB assay relative to control; conditions: read-out: Activity; outline: as §1
A549 = assay: Cytotoxicity against human A549 cells assessed as cell growth at 10 uM after 48 hrs by SRB assay relative to control; conditions: A549, 48 h, read-out: Activity; outline: as §1
SNB-75 = assay: Cytotoxicity against human SNB75 cells assessed as cell growth at 10 uM after 48 hrs by SRB assay relative to control; conditions: SNB-75, 48 h, read-out: Activity; outline: as §3
SK-MEL-2 = assay: Cytotoxicity against human SK-MEL-2 cells assessed as cell growth at 10 uM after 48 hrs by SRB assay relative to control; conditions: SK-MEL-2, 48 h, read-out: Activity; outline: as §2
SK-MEL-5 = assay: Cytotoxicity against human SK-MEL-5 cells assessed as cell growth at 10 uM after 48 hrs by SRB assay relative to control; conditions: SK-MEL-5, 48 h, read-out: Activity; outline: as §2
RXF 393 = assay: Cytotoxicity against human RXF393 cells assessed as cell growth at 10 uM after 48 hrs by SRB assay relative to control; conditions: RXF 393, 48 h, read-out: Activity; outline: as §2
HCT-15 = assay: Cytotoxicity against human HCT15 cells assessed as cell growth at 10 uM after 48 hrs by SRB assay relative to control; conditions: HCT-15, 48 h, read-out: Activity; outline: as §1
T47D = assay: Cytotoxicity against human T47D cells assessed as cell growth at 10 uM after 48 hrs by SRB assay relative to control; conditions: read-out: Activity; outline: as §3
NCI-H522 = assay: Cytotoxicity against human NCI-H522 cells assessed as cell growth at 10 uM after 48 hrs by SRB assay relative to control; conditions: NCI-H522, 48 h, read-out: Activity; outline: as §2
SF-268 = assay: Cytotoxicity against human SF268 cells assessed as cell growth at 10 uM after 48 hrs by SRB assay relative to control; conditions: SF-268, 48 h, read-out: Activity; outline: as §2
NCI-H460 = assay: Cytotoxicity against human NCI-H460 cells assessed as cell growth at 10 uM after 48 hrs by SRB assay relative to control; conditions: NCI-H460, 48 h, read-out: Activity; outline: as §2
DU-145 = assay: Cytotoxicity against human DU145 cells assessed as cell growth at 10 uM after 48 hrs by SRB assay relative to control; conditions: DU-145, 48 h, read-out: Activity; outline: as §1
[1] = Cytotoxicity against human Hs578T cells assessed as cell growth at 10 uM after 48 hrs by SRB assay relative to control; conditions: Hs-578T, read-out: Activity; outline: as §1
OVCAR-3 = assay: Cytotoxicity against human OVCAR3 cells assessed as cell growth at 10 uM after 48 hrs by SRB assay relative to control; conditions: OVCAR-3, 48 h, read-out: Activity; outline: as §2
K562 = assay: Cytotoxicity against human K562 cells assessed as cell growth at 10 uM after 48 hrs by SRB assay relative to control; conditions: K562, 48 h, read-out: Activity; outline: as §1

For `O=C1c2ccccc2C(=O)c2c1cc(Sc1cccc(Cl)c1)c1nsnc21`, which growth at 10 µM (M14) is on record?
Its growth at 10 µM is -76.4%.

And the growth at 10 µM (OVCAR-8)?
Its growth at 10 µM is -22.9%.

What about the growth at 10 µM (SK-OV-3) of the same molecule?
Its growth at 10 µM is 95.4%.

And the growth at 10 µM (NCI-H226)?
Its growth at 10 µM is 78.1%.

What about the growth at 10 µM (COLO 205) of the same molecule?
The growth at 10 µM was 106%.

And the growth at 10 µM (SF-539)?
The growth at 10 µM was -52.7%.

And the growth at 10 µM (HCT-116)?
The growth at 10 µM was -67.8%.

What about the growth at 10 µM (MDA-MB-231) of the same molecule?
The growth at 10 µM was -29.1%.

What about the growth at 10 µM (UACC-257) of the same molecule?
Its growth at 10 µM is -84.6%.

What about the growth at 10 µM (ACHN) of the same molecule?
Its growth at 10 µM is -92.5%.

And the growth at 10 µM (UO-31)?
Its growth at 10 µM is -74.8%.

What about the growth at 10 µM (NCI-H23) of the same molecule?
Its growth at 10 µM is -26.9%.

And the growth at 10 µM (MDA-MB-435)?
The growth at 10 µM was -82.3%.

What about the growth at 10 µM (TK-10) of the same molecule?
The growth at 10 µM was 53.8%.

What about the growth at 10 µM (LOX IMVI) of the same molecule?
Its growth at 10 µM is -59.2%.

And the growth at 10 µM (A549)?
The growth at 10 µM was 107%.

What about the growth at 10 µM (SNB-75) of the same molecule?
The growth at 10 µM was 26.1%.

And the growth at 10 µM (SK-MEL-2)?
The growth at 10 µM was -53.2%.

And the growth at 10 µM (SK-MEL-5)?
Its growth at 10 µM is 19%.

What about the growth at 10 µM (RXF 393) of the same molecule?
The growth at 10 µM was -27.8%.

And the growth at 10 µM (HCT-15)?
The growth at 10 µM was 18%.

What about the growth at 10 µM (T47D) of the same molecule?
The growth at 10 µM was -42.3%.

What about the growth at 10 µM (NCI-H522) of the same molecule?
The growth at 10 µM was 7.18%.

For `O=C1c2ccccc2C(=O)c2c1cc(SCc1ccc(Cl)cc1)c1nsnc21`, which growth at 10 µM (M14) is on record?
The growth at 10 µM was 126%.

And the growth at 10 µM (OVCAR-8)?
Its growth at 10 µM is 94.2%.

And the growth at 10 µM (NCI-H226)?
The growth at 10 µM was 82.1%.

And the growth at 10 µM (COLO 205)?
The growth at 10 µM was 99.9%.

And the growth at 10 µM (SF-539)?
Its growth at 10 µM is 98%.

What about the growth at 10 µM (HCT-116) of the same molecule?
The growth at 10 µM was 115%.

What about the growth at 10 µM (MDA-MB-231) of the same molecule?
The growth at 10 µM was 95.2%.

And the growth at 10 µM (UACC-257)?
Its growth at 10 µM is 78.7%.

What about the growth at 10 µM (ACHN) of the same molecule?
Its growth at 10 µM is 94.3%.

And the growth at 10 µM (UO-31)?
The growth at 10 µM was 68.5%.

And the growth at 10 µM (SF-268)?
The growth at 10 µM was 107%.

And the growth at 10 µM (NCI-H23)?
The growth at 10 µM was 82.1%.

What about the growth at 10 µM (NCI-H460) of the same molecule?
The growth at 10 µM was 105%.

And the growth at 10 µM (DU-145)?
Its growth at 10 µM is 115%.

What about the growth at 10 µM [1] of the same molecule?
The growth at 10 µM was 88.6%.

And the growth at 10 µM (TK-10)?
The growth at 10 µM was 122%.

And the growth at 10 µM (LOX IMVI)?
The growth at 10 µM was 86.7%.

And the growth at 10 µM (OVCAR-3)?
Its growth at 10 µM is 113%.

What about the growth at 10 µM (A549) of the same molecule?
The growth at 10 µM was 101%.

What about the growth at 10 µM (SNB-75) of the same molecule?
The growth at 10 µM was 63.4%.

What about the growth at 10 µM (SK-MEL-2) of the same molecule?
Its growth at 10 µM is 110%.

What about the growth at 10 µM (SK-MEL-5) of the same molecule?
Its growth at 10 µM is 89.6%.

What about the growth at 10 µM (RXF 393) of the same molecule?
Its growth at 10 µM is 105%.

What about the growth at 10 µM (K562) of the same molecule?
The growth at 10 µM was 67.5%.

And the growth at 10 µM (HCT-15)?
The growth at 10 µM was 97.9%.

What about the growth at 10 µM (T47D) of the same molecule?
Its growth at 10 µM is 83.8%.

What about the growth at 10 µM (NCI-H522) of the same molecule?
Its growth at 10 µM is 82.6%.
